Measured values pooled from the literature.
Protocols differ between the studies behind these lines.
Target: Prostaglandin G/H synthase 2 (PTGS2, Homo sapiens, UniProt P35354)
Read-out: enzyme activity
Mode: inhibitor
Sequence (P35354 18-604, as in one of the studies): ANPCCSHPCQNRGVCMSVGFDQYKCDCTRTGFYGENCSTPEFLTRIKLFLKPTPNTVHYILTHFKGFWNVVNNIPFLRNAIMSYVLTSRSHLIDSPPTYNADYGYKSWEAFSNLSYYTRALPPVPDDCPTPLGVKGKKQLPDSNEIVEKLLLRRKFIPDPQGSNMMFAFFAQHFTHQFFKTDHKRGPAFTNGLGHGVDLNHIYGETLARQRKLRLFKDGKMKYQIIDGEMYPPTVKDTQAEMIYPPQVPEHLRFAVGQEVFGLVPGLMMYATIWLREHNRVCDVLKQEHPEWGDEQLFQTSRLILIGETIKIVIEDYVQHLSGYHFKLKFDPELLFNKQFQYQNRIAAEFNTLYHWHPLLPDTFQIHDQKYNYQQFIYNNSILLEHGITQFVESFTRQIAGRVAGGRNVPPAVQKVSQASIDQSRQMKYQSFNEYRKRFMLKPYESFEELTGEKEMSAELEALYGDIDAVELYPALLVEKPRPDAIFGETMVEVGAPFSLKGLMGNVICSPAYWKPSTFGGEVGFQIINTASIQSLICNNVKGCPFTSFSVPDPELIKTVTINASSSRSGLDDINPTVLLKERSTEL

Compound	test	IC50 [nM]
CS(=O)(=O)c1ccc(-n2cc(/C=N/N=c3\[nH]c(-c4ccc([N+](=O)[O-])cc4)cs3)c(-c3ccc(Br)cc3)n2)cc1	–	11500
CS(=O)(=O)c1ccc(-c2ncccc2-c2nc3ccccc3s2)cc1	absorbance	860
COc1ccc(-c2nn(-c3ccc(S(C)(=O)=O)cc3)cc2/C=N/N=c2\[nH]c(-c3ccc(Br)cc3)cs2)cc1	–	18600
CS(=O)(=O)c1ccc(-c2nc3ccccn3c2Nc2ccc(F)cc2)cc1	–	100
Cc1ccc(-c2nc3ccccc3s2)c(-c2ccc(S(N)(=O)=O)cc2)c1	absorbance	250
O=C(O)/C=C/c1ccc(O)cc1	–	> 100000
Cc1cccn2c(Nc3ccc(F)cc3)c(-c3ccc(S(C)(=O)=O)cc3)nc12	–	70
O=c1cc(-c2ccc(O)c(O)c2)oc2cc(O)cc(O)c12	–	2270
CCOC(=O)c1cc(O)c(O)c(O)c1	–	13400
Cc1cccn2c(Nc3ccccc3)c(-c3ccc(S(C)(=O)=O)cc3)nc12	–	80
O=C1Nc2ccccc2/C1=C/c1cn(-c2nc(N3CCCCC3)nc(N3CCOCC3)n2)c2ccccc12	–	80
COC(=O)c1cc(O)c(O)c(O)c1	–	17900
CCn1c(-c2nc3cc(C(=O)N4CCC[C@@H](N)C4)cc(OC)c3n2C)cc2cccnc21	–	> 100000
CC(C)Cc1ccc(-c2nn(-c3ccc(S(C)(=O)=O)cc3)cc2/C=N\N=C2/NC(=O)CS2)cc1	–	756
Cc1cccc2nc(-c3ccc(S(C)(=O)=O)cc3)c(Nc3ccc(Cl)cc3)n12	–	80
COC(=O)c1ccc(O)cc1	absorbance	97900
CC(=O)c1ccc(/N=N/c2cc(/C=C/C(=O)O)ccc2O)cc1	–	> 100000

Compound	test	IC50 [nM]
COc1ccc(-c2nn(-c3ccc(S(C)(=O)=O)cc3)cc2C=N/N=c2\[nH]c(-c3ccc([N+](=O)[O-])cc3)cs2)cc1	–	8830
Cc1ccc(-c2nc3ccccc3s2)c(-c2ccc(S(C)(=O)=O)cc2)c1	absorbance	230
CC1=NN(c2cccc(Cl)c2)C(=O)/C1=C\c1cn(-c2nc(N3CCOCC3)nc(N3CCOCC3)n2)c2ccccc12	–	20
COc1ccc(Nc2c(-c3ccc(S(C)(=O)=O)cc3)nc3ccccn23)cc1	–	390
CC1=NN(c2cccc(Cl)c2)C(=O)/C1=C\c1cn(-c2nc(N3CCCC3)nc(N3CCOCC3)n2)c2ccccc12	–	1000
Cc1cccc2nc(-c3ccc(S(C)(=O)=O)cc3)c(Nc3ccccc3)n12	–	70
O=Cc1cn(-c2nc(Cl)nc(N3CCOCC3)n2)c2ccccc12	–	10000
CC(C)Cc1ccc(-c2nn(-c3ccc(S(C)(=O)=O)cc3)cc2/C=N/N=c2\[nH]c(-c3ccc([N+](=O)[O-])cc3)cs2)cc1	–	817
O=C1Nc2ccccc2/C1=C/c1cn(-c2nc(N3CCCC3)nc(N3CCOCC3)n2)c2ccccc12	–	8000
O=C(O)c1cc(O)c(O)c(O)c1	–	8140
CC1=NN(c2cccc(Cl)c2)C(=O)/C1=C\c1cn(-c2nc(N3CCCCC3)nc(N3CCCCC3)n2)c2ccccc12	–	100
Cc1ccc(Nc2c(-c3ccc(S(C)(=O)=O)cc3)nc3c(C)cccn23)cc1	–	70
O=C1/C(=C\c2cn(-c3nc(N4CCCC4)nc(N4CCOCC4)n3)c3ccccc23)c2ccccc2N1c1c(Cl)cccc1Cl	–	4000
Cc1ccc(Nc2c(-c3ccc(S(C)(=O)=O)cc3)nc3ccccn23)cc1	–	100
C=C[C@@]1(C)C=C2CC[C@@H]3[C@](C)(CCC[C@@]3(C)C(=O)O)[C@H]2CC1	absorbance	18500
O=Cc1cn(-c2nc(N3CCCCC3)nc(N3CCOCC3)n2)c2ccccc12	–	700
